Source: ChEMBL document CHEMBL4425169 (ACS Med Chem Lett, 2016)

Experiments:
[1] = Drug metabolism in human hepatocytes assessed as lactone hydrolysis at 1 uM measured at 120 mins; format: ADME, cell-based, Hepatocyte; conditions: read-out: Drug metabolism
[2] = Cardiotoxicity in vagotomized cardiovascular dog model assessed as effect on mean arterial pressure at plasma concentration <= 11.6 uM at 1 to 7 mg/kg, iv administered during three sequential 30 min periods; format: toxicity, organism-based, Canis lupus familiaris; conditions: in vivo, 0.5 h
Procedure, shortened: (§1)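 Anesthetized, vagotomized dogs received IV infusions over sequential periods at 1, 2 and 7 mg/kg (10 mg/kg cumulative). Heart rate, mean arterial pressure and ECG intervals (PR, QRS, QT/QTc) were recorded predose and during each infusion period. Plasma concentrations were measured.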

[3] = Dose normalized AUC in rat at 2 mg/kg, po; format: ADME, organism-based; conditions: in vivo
Procedure, shortened: (§2)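 Rats dosed once at 1 mg/kg IV and, separately, 2 mg/kg PO, with n = 3. Derived parameters were plasma clearance, Vdss, dose-normalized oral AUC (μM·h·kg/mg), half-life, and oral bioavailability (F%).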

[4] = target: T1, Cytochrome P450 3A4 (Homo sapiens, UniProt P08684); experiment: Reversible inhibition of human CYP3A4; format: ADME
[5] = Drug metabolism in dog hepatocytes assessed as oxidation at 1 uM measured at 120 mins; format: ADME, cell-based, Canis lupus familiaris, Hepatocyte; conditions: read-out: Drug metabolism
[6] = target: Voltage-gated inwardly rectifying potassium channel KCNH2 (Homo sapiens, UniProt Q12809); experiment: Inhibition of human ERG after 6 mins by electrophysiological assay
[7] = Half life in dog at 1 mg/kg, iv or 2 mg/kg, po; format: ADME, organism-based, Canis lupus familiaris; conditions: in vivo
[8] = Dose normalized AUC in rhesus monkey at 2 mg/kg, po; format: ADME, organism-based, Macaca mulatta; conditions: in vivo
[9] = test system: Rattus norvegicus; experiment: Antihypertensive activity in spontaneously hypertensive rat assessed as reduction in systolic blood pressure at 3 mg/kg via oral gavage qd administered for 4 days measured on day 4 by telemetry (reference value: 2.5 +/- 2.2 mmHg); format: functional
[10] = test system: Rattus norvegicus; experiment: Natriuretic activity in Sprague-Dawley rat at 3 mg/kg via oral gavage administered 30 mins prior to void induction by loading saline measured upto 4 hrs relative to vehicle treated control; format: functional
Procedure, shortened: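 Acute 4 h diuresis/natriuresis study in SD rats given a single oral dose, n = 5 per group. Urinary sodium output is expressed as fold increase over vehicle-treated animals, with significance tested against vehicle.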

[11] = target: Sodium channel protein type 5 subunit alpha (Homo sapiens, UniProt Q14524); experiment: Inhibition of Nav1.5 (unknown origin)
[12] = target: Cytochrome P450 2D6 (Homo sapiens, UniProt P10635); experiment: Reversible inhibition of human CYP2D6; format: ADME
[13] = test system: Rattus norvegicus; experiment: Natriuretic activity in Sprague-Dawley rat at 0.3 mg/kg via oral gavage administered 30 mins prior to void induction by loading saline measured upto 4 hrs relative to vehicle treated control; format: functional
Procedure, shortened: (§3)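 Acute rat diuresis model in male-unspecified Sprague-Dawley rats, single oral dose, urine collected over 4 h. Urine volume, sodium excretion and potassium excretion expressed as fold increase over vehicle-treated controls; n = 5 per group; significance tested against vehicle.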

[14] = Volume of distribution at steady state in dog at 1 mg/kg, iv or 2 mg/kg, po; format: ADME, organism-based, Canis lupus familiaris; conditions: in vivo, read-out: Vdss
[15] = Half life in rat at 1 mg/kg, iv or 2 mg/kg, po; format: ADME, organism-based; conditions: in vivo; procedure, shortened: as §2
[16] = Drug metabolism in bile duct cannulated rat assessed as lactone hydrolysis; format: ADME
[17] = test system: Rattus norvegicus; experiment: Diuretic activity in Sprague-Dawley rat at 1 mg/kg via oral gavage administered 30 mins prior to void induction by loading saline measured upto 4 hrs relative to vehicle treated control; format: functional; procedure, shortened: as §3
[18] = Drug metabolism in dog hepatocytes assessed as glucuronidation at 1 uM measured at 120 mins; format: ADME, cell-based, Canis lupus familiaris, Hepatocyte; conditions: read-out: Drug metabolism
[19] = test system: Rattus norvegicus; experiment: Antihypertensive activity in spontaneously hypertensive rat assessed as reduction in systolic blood pressure administered via oral gavage once daily for 4 days measured on day 4 by telemetry; format: functional, organism-based
[20] = Dose normalized AUC in dog at 2 mg/kg, po; format: ADME, organism-based, Canis lupus familiaris; conditions: in vivo
[21] = Cardiotoxicity in vagotomized cardiovascular dog model assessed as effect on PR interval at plasma concentration <= 11.6 uM at 1 to 7 mg/kg, iv administered during three sequential 30 min periods; format: toxicity, organism-based, Canis lupus familiaris; conditions: in vivo, 0.5 h; procedure, shortened: as §1
[22] = Drug metabolism in human hepatocytes assessed as glucuronidation at 1 uM measured at 120 mins; format: ADME, cell-based, Hepatocyte; conditions: read-out: Drug metabolism
[23] = Oral bioavailability in dog at 2 mg/kg; format: ADME, organism-based, Canis lupus familiaris; conditions: in vivo
[24] = test system: Rattus norvegicus; experiment: Antihypertensive activity in spontaneously hypertensive rat assessed as reduction in systolic blood pressure at 1 mg/kg via oral gavage qd administered for 4 days measured on day 4 by telemetry (reference value: 2.5 +/- 2.2 mmHg); format: functional
[25] = Drug metabolism in rat hepatocytes assessed as lactone hydrolysis at 1 uM measured at 120 mins; format: ADME, cell-based, Hepatocyte; conditions: read-out: Drug metabolism
[26] = target: T1, Cytochrome P450 3A4; experiment: Time dependent inhibition of human CYP3A4 at 10 to 50 uM; format: ADME
[27] = Clearance in dog at 1 mg/kg, iv or 2 mg/kg, po; format: ADME, organism-based, Canis lupus familiaris; conditions: in vivo
[28] = Volume of distribution at steady state in rhesus monkey at 1 mg/kg, iv or 2 mg/kg, po; format: ADME, organism-based, Macaca mulatta; conditions: in vivo, read-out: Vdss
[29] = Drug metabolism in rat hepatocytes assessed as oxidation at 1 uM measured at 120 mins; format: ADME, cell-based, Hepatocyte; conditions: 2 h
[30] = Half life in rhesus monkey at 1 mg/kg, iv or 2 mg/kg, po; format: ADME, organism-based, Macaca mulatta; conditions: in vivo
[31] = Drug excretion in bile duct cannulated rat urine; format: ADME; conditions: in vivo
[32] = Cardiotoxicity in vagotomized cardiovascular dog model assessed as effect on heart rate at plasma concentration <= 11.6 uM at 1 to 7 mg/kg, iv administered during three sequential 30 min periods; format: toxicity, organism-based, Canis lupus familiaris; conditions: in vivo, 0.5 h; procedure, shortened: as §1
[33] = Cardiotoxicity in vagotomized cardiovascular dog model assessed as effect on QT/QTc interval at plasma concentration <= 11.6 uM at 1 to 7 mg/kg, iv administered during three sequential 30 min periods; format: toxicity, organism-based, Canis lupus familiaris; conditions: in vivo, 0.5 h; procedure, shortened: as §1
[34] = Oral bioavailability in rhesus monkey at 2 mg/kg; format: ADME, organism-based, Macaca mulatta; conditions: in vivo
[35] = test system: Rattus norvegicus; experiment: Antihypertensive activity in spontaneously hypertensive rat assessed as reduction in systolic blood pressure at 10 mg/kg via oral gavage qd administered for 4 days measured on day 4 by telemetry (reference value: 2.5 +/- 2.2 mmHg); format: functional
[36] = test system: Rattus norvegicus; experiment: Diuretic activity in Sprague-Dawley rat at 10 mg/kg via oral gavage administered 30 mins prior to void induction by loading saline measured upto 4 hrs relative to vehicle treated control; format: functional
Procedure, shortened: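 Acute 4 h study in Sprague-Dawley rats after oral dosing, n = 5 per group. Urine volume and sodium and potassium excretion were expressed as fold increase over vehicle-treated animals. Significance was tested versus vehicle (p < 0.05 or p < 0.01).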

T1 sequence (P08684 whole entry): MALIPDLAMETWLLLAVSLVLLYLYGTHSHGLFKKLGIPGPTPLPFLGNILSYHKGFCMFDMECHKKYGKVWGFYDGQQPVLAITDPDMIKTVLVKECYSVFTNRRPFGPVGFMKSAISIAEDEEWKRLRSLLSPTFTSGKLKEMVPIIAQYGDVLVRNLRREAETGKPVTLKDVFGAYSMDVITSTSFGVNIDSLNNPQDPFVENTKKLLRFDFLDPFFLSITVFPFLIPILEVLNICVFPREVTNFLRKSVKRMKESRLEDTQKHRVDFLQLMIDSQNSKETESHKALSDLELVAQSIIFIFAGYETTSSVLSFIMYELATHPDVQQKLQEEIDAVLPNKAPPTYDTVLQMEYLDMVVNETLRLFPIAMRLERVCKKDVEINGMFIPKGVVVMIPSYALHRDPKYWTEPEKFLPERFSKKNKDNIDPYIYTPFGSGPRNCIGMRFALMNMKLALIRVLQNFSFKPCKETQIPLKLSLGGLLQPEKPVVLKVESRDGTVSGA
Chain of Sodium channel protein type 5 subunit alpha (Q14524 whole entry): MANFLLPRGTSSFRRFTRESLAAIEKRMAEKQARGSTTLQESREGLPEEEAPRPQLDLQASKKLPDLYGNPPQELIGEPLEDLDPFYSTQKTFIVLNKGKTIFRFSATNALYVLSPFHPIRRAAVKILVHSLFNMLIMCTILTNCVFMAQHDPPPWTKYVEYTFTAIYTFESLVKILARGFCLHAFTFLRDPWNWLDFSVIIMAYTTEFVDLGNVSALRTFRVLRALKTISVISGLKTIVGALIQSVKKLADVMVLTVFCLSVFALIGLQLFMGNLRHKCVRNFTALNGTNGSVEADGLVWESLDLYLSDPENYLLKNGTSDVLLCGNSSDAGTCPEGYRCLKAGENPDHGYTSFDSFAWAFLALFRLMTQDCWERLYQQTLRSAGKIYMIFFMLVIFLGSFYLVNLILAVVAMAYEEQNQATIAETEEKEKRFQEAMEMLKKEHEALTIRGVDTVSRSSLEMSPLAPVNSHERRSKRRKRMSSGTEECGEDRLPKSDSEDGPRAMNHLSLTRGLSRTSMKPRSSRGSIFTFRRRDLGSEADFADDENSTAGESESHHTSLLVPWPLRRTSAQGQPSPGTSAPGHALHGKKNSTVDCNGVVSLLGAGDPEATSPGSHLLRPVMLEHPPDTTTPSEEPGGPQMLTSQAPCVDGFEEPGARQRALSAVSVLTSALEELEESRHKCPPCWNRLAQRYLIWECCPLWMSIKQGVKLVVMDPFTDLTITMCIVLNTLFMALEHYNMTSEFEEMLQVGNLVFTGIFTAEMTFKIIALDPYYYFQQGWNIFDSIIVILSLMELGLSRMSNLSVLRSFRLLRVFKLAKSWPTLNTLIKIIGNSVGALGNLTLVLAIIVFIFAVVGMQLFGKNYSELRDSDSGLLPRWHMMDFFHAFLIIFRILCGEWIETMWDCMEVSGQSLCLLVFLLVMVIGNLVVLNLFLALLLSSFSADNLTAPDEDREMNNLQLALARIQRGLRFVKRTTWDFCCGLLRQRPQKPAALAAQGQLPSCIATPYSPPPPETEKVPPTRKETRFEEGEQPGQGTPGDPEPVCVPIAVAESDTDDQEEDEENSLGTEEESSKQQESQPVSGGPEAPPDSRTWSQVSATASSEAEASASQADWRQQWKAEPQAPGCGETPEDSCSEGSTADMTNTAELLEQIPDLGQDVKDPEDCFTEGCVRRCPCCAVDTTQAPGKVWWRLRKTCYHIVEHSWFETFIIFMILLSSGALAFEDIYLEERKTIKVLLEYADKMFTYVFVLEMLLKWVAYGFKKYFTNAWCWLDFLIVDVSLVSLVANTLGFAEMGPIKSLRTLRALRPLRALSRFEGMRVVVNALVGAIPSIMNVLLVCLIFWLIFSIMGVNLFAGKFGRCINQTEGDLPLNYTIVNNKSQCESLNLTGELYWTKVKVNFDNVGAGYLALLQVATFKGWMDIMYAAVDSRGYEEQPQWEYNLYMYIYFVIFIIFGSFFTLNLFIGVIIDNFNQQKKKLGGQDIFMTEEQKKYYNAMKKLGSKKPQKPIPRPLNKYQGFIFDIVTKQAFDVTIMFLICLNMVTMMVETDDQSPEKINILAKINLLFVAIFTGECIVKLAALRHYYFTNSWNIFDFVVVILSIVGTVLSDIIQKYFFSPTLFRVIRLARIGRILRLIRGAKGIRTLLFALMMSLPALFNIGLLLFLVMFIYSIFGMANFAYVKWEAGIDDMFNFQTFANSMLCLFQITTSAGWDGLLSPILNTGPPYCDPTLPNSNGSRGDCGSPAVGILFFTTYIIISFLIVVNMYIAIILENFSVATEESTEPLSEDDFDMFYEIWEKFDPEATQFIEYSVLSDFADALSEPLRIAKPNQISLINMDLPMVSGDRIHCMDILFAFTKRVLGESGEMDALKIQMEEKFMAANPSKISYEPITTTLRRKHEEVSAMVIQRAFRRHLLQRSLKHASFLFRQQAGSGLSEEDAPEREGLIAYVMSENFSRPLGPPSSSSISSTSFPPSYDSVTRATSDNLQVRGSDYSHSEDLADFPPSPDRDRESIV
Chain of Voltage-gated inwardly rectifying potassium channel KCNH2 (Q12809 whole entry): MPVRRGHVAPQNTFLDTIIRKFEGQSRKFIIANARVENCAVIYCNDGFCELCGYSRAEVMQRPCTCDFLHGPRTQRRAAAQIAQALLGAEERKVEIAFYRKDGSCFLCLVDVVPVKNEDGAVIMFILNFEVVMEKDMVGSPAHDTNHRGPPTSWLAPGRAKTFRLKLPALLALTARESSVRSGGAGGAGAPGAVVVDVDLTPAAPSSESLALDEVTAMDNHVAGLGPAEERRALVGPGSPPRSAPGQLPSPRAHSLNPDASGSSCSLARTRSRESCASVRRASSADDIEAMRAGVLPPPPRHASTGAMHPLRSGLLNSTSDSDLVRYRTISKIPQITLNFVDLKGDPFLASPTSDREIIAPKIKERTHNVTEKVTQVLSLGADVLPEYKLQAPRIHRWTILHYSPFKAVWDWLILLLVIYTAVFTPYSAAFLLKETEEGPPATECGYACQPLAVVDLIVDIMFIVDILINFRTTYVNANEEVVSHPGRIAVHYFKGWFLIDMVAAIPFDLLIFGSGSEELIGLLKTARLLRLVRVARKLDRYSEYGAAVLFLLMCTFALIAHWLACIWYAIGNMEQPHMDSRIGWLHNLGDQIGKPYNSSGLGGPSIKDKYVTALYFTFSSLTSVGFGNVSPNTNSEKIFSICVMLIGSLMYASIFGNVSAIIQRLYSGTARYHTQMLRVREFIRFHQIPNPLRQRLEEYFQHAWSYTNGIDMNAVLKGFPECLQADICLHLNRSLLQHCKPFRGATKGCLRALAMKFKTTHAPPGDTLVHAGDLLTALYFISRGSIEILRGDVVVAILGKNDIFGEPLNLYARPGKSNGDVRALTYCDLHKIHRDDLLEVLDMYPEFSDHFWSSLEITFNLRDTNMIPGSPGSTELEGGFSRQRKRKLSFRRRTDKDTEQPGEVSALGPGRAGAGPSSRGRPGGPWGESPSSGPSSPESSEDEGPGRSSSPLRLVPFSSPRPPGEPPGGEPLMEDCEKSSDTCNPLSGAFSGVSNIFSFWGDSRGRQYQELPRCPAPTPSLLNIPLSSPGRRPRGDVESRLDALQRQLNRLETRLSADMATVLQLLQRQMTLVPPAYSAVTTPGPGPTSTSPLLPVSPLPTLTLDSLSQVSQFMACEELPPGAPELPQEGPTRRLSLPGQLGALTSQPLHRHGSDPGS
Chain of Cytochrome P450 2D6 (P10635 whole entry): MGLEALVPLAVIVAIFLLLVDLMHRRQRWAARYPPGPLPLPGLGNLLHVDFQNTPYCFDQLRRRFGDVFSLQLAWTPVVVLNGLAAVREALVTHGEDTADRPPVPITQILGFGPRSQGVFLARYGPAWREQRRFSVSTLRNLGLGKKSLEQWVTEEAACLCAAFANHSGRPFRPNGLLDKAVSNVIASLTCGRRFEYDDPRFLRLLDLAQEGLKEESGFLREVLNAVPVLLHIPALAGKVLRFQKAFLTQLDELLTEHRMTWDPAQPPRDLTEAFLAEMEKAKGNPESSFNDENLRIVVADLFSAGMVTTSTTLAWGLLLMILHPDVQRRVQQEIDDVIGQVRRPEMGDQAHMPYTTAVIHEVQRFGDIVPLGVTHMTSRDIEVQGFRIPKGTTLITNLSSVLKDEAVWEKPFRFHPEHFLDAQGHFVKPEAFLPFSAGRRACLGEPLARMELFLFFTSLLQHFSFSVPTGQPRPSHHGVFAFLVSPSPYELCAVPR

Structure (SMILES): Cc1c([C@@H](O)CN2CCN(C[C@H](O)c3ccc4c(c3C)COC4=O)CC2)ccc2c1COC2=O [MK-7145]
- metabolised at 2 h, 1 µM [1]: < 1%
- Activity [2]: Non-Toxic
- AUC/dose [3]: 0.14 µM·kg·h/mg
- IC50 [4]: > 50 µM
- metabolised at 2 h, 1 µM [5]: 15 to 37%
- IC50 [6]: 22 µM
- half-life [7]: 1.7 h
- AUC/dose [8]: 0.3 µM·kg·h/mg
- Activity [9]: 12.4 mmHg
- fold change (FC) [10]: 8
- IC50 [11]: > 30 µM
- IC50 [12]: > 50 µM
- fold change (FC) [13]: 6.2
- Vd [14]: 7.5 L/kg
- half-life [15]: 1.1 h
- Drug metabolism [16]: Metabolite_Detected
- fold change (FC) [17]: 8.6
- metabolised at 2 h, 1 µM [18]: < 1%
- Activity [19]: Dose-dependent effect
- AUC/dose [20]: 0.32 µM·kg·h/mg
- Activity [21]: Non-Toxic
- metabolised at 2 h, 1 µM [22]: < 1%
- bioavailability [23]: 51%
- Activity [24]: 9.4 mmHg
- metabolised at 2 h, 1 µM [25]: < 1%
- TDI [26]: Not Active
- clearance [27]: 56 mL/min/kg
- Vd [28]: 6.7 L/kg
- Drug metabolism [29]: 15 to 37%
- half-life [30]: 4 h
- Drug excretion [31]: Metabolite_Detected
- Activity [32]: Non-Toxic
- Activity [33]: Non-Toxic
- bioavailability [34]: 25%
- Activity [35]: 19.9 mmHg
- fold change (FC) [36]: 9.4
